# PubChem BioAssay AID488910 (Broad Institute, 2010)
# In all, about 20,000 compounds went through this assay and about 25 (0.1%) were called active. The sample holds actives, similar compounds and a random draw of the others, so the mix is not that of the screen. A number with no mark means an inactive call.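 How the source made its calls: active means mean replicate protection from cytokine-induced ATP loss at least 50% and at least 75% of replicates each reaching 50%; inconclusive means meets only one of the two criteria, mean or replicate share; inactive means fails both the mean and replicate share criteria.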
# Assay: protection of INS-1E cells from cytokine death, primary screen, ATP luminescence, single point (AID 488910)
# Settings: INS-1E cytokine-induced death, 48 h, at 10 µM, active compounds read high, normalised: neutral wells 0, positive control 100
# Outline: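 Material: INS-1E rat cells; Quantity: 8000 cells/well; Buffer or medium: phenol-red-free RPMI with 5% fetal bovine serum; Probe or stimulus: cytokine cocktail of IFN-γ, TNF-α and IL-1β; Compound dosing: single test concentration per compound, delivered by pin transfer; Incubation: 48 h co-treatment, 10 min post-lysis read; Signal: CellTiter-Glo luminescence.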
row,SMILES,protection from cytokine-induced ATP loss [%]
1,Cc1ccc(S(=O)(=O)N(C)C[C@@H]2Oc3ccc(NC(=O)Nc4ccc5c(c4)OCO5)cc3C(=O)N([C@@H](C)CO)C[C@@H]2C)cc1,20.1
2,COc1ccc(NC(=O)N(C)C[C@@H]2Oc3ccc(NC(=O)Nc4ccccc4)cc3CC(=O)N([C@H](C)CO)C[C@@H]2C)cc1,9.6
3,Cc1noc(C)c1S(=O)(=O)Nc1ccc2c(c1)C(=O)N([C@@H](C)CO)C[C@@H](C)[C@H](CN(C)Cc1ccc(-c3ccccc3)cc1)O2,-8.15
4,CC(C)NC(=O)Nc1cccc2c1O[C@H](CN(C)S(=O)(=O)c1cccs1)[C@@H](C)CN([C@H](C)CO)C2=O,5.81
5,C[C@H]1CN([C@@H](C)CO)C(=O)Cc2cc(NC(=O)Cn3cnnn3)ccc2O[C@H]1CN(C)Cc1ccc(C(=O)O)cc1,10.1
6,Cc1ccc(S(=O)(=O)N(C)C[C@@H]2OCCCC[C@@H](C)Oc3ccc(NS(=O)(=O)c4ccccc4)cc3C(=O)N([C@H](C)CO)C[C@@H]2C)cc1,-4.67
7,C[C@@H]1CN([C@H](C)CO)C(=O)c2cccc(NC(=O)c3cnccn3)c2O[C@@H]1CN(C)Cc1ccncc1,3.26
8,Cc1noc(C)c1NC(=O)N(C)C[C@H]1Oc2ccc(NC(=O)C3CCCCC3)cc2CC(=O)N([C@@H](C)CO)C[C@H]1C,4.09
9,C[C@@H]1CN([C@@H](C)CO)C(=O)Cc2cc(NC(=O)Cn3cnnn3)ccc2O[C@@H]1CN(C)S(=O)(=O)c1cn(C)cn1,10.1
10,COc1ccc(NC(=O)N(C)C[C@@H]2Oc3c(NC(=O)C4CCOCC4)cccc3C(=O)N([C@H](C)CO)C[C@@H]2C)cc1,5.6
11,Cc1ccc(S(=O)(=O)Nc2cccc3c2O[C@@H](CN(C)S(=O)(=O)c2cccs2)[C@@H](C)CN([C@@H](C)CO)C3=O)cc1,-0.391
12,C[C@@H]1CN([C@@H](C)CO)C(=O)c2cc(NS(=O)(=O)c3ccc(F)cc3)ccc2O[C@@H]1CN(C)C(=O)NC1CCCCC1,-2.78
13,C[C@@H]1CN([C@H](C)CO)C(=O)c2cccc(NS(=O)(=O)c3ccccc3)c2O[C@@H]1CN(C)Cc1ccc(C(=O)O)cc1,2.31
14,C[C@H]1CN([C@@H](C)CO)C(=O)c2cc(NS(=O)(=O)c3ccc(Cl)cc3)ccc2O[C@H]1CN(C)Cc1ccc(Oc2ccccc2)cc1,-11.4
15,C[C@@H]1CN([C@@H](C)CO)C(=O)c2cccc(NS(=O)(=O)c3ccc(F)cc3)c2O[C@H]1CN(C)S(=O)(=O)c1cccs1,2.23
16,Cc1ccc(S(=O)(=O)N(C)C[C@@H]2Oc3c(NC(=O)c4ccncc4)cccc3C(=O)N([C@@H](C)CO)C[C@@H]2C)cc1,11.7
17,Cc1ccc(S(=O)(=O)Nc2ccc3c(c2)C(=O)N([C@H](C)CO)C[C@H](C)[C@H](CN(C)Cc2ccccc2)OCCCC[C@@H](C)O3)cc1,-2.3
18,C[C@@H]1CN([C@@H](C)CO)C(=O)Cc2cc(NC(=O)C3CCCCC3)ccc2O[C@@H]1CN(C)C(=O)Nc1ccc(C(F)(F)F)cc1,-12.7

row,SMILES,protection from cytokine-induced ATP loss [%]
1,C[C@H]1CN([C@@H](C)CO)C(=O)Cc2cc(NC(=O)Nc3ccc(F)cc3)ccc2O[C@H]1CN(C)C(=O)Nc1ccc(C(F)(F)F)cc1,-14.8
2,CC(C)NC(=O)Nc1ccc2c(c1)C(=O)N([C@@H](C)CO)C[C@@H](C)[C@H](CN(C)Cc1ccc(-c3ccccc3)cc1)O2,-8.83
3,COc1cc(/C=N/NC(=O)CCCCCCC(=O)Nc2ccccc2O)ccc1O,-6.33
4,C[C@@H]1CN([C@H](C)CO)C(=O)c2cccc(NS(=O)(=O)c3ccc(F)cc3)c2O[C@@H]1CN(C)S(=O)(=O)c1ccc(Cl)cc1,0.697
5,Cc1noc(C)c1S(=O)(=O)N(C)C[C@@H]1Oc2c(NS(=O)(=O)c3cn(C)cn3)cccc2C(=O)N([C@@H](C)CO)C[C@H]1C,4.74
6,C[C@H]1CN([C@@H](C)CO)C(=O)Cc2cc(NC(=O)Cn3cnnn3)ccc2O[C@@H]1CN(C)Cc1ccc(-c2ccccc2)cc1,5.19
7,C[C@H]1CN([C@@H](C)CO)C(=O)c2cccc(NS(=O)(=O)c3cn(C)cn3)c2O[C@@H]1CN(C)C(=O)Nc1ccc(F)cc1,11.3
8,C[C@H]1CN([C@@H](C)CO)C(=O)c2cccc(NC(=O)Nc3ccccc3)c2O[C@H]1CN(C)C(=O)Nc1cccc2ccccc12,6.53
9,C[C@H]1CN([C@@H](C)CO)C(=O)c2cc(NC(=O)Cn3cnnn3)ccc2O[C@H]1CN(C)Cc1ccc(C(=O)O)cc1,1.96
10,C[C@@H]1CN([C@H](C)CO)C(=O)Cc2cc(NC(=O)CCN3CCOCC3)ccc2O[C@@H]1CN(C)S(C)(=O)=O,3.88
11,C[C@@H]1CN([C@@H](C)CO)C(=O)c2cc(NC(=O)Cn3cnnn3)ccc2O[C@H]1CN(C)Cc1ccc(C(F)(F)F)cc1,-4.67
12,Cc1ccc(S(=O)(=O)N(C)C[C@@H]2Oc3ccc(N(C)C)cc3C(=O)N([C@@H](C)CO)C[C@H]2C)cc1,-1.09
13,COc1ccc(S(=O)(=O)N(C)C[C@H]2Oc3ccc(NC(=O)Nc4c(C)noc4C)cc3CC(=O)N([C@@H](C)CO)C[C@H]2C)cc1,6.69
14,C[C@H](CO)N1C[C@H](C)[C@@H](CN(C)S(=O)(=O)c2ccccc2)Oc2c(NC(=O)c3ccc(-c4nccs4)cc3)cccc2C1=O,5.11
15,C[C@H]1CN([C@@H](C)CO)C(=O)Cc2cc(NC(=O)Nc3ccc(F)cc3)ccc2O[C@H]1CN(C)S(=O)(=O)c1ccc(F)cc1,-1.52
16,C[C@H](CO)N1C[C@H](C)[C@@H](CN(C)Cc2ccc3c(c2)OCO3)Oc2c(cccc2N(C)C)C1=O,-11
17,C[C@@H]1CN([C@@H](C)CO)C(=O)c2cccc(NS(=O)(=O)c3cccs3)c2O[C@H]1CN(C)Cc1ccncc1,4.56
18,Cc1noc(C)c1NC(=O)Nc1ccc2c(c1)C(=O)N([C@H](C)CO)C[C@H](C)[C@H](CN(C)Cc1ccc(Oc3ccccc3)cc1)O2,-15.9
